In ChEMBL document CHEMBL3576819, “Design, synthesis, biological evaluation and molecular docking studies of phenylpropanoid derivatives as potent anti-hepatitis B virus agents” (Eur J Med Chem, 2015):

Tests used:
[1] = system: Hepatitis B virus; assay: Antiviral activity against Hepatitis B virus infected in human HepG2.2.15 cells assessed as inhibition of HBsAg secretion at 150 uM after 6 days by ELISA; assay type: functional; conditions: HepG2 2.2.15, 144 h
In short: (§1)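 HepG2.2.15 cells (MEM, 10% FBS, 380 µg/ml G418) seeded at 1×10^5 cells/ml, held 24 h at 37 °C, then treated with various drug concentrations; medium with drug renewed every 3 d for up to 9 d. Culture medium sampled on days 3, 6 and 9, stored at -20 °C, and assayed for secreted antigen. Lamivudine as positive control; IC50 = 50% inhibition of secretion; means of at least two experiments.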

[2] = system: Hepatitis B virus; assay: Antiviral activity against Hepatitis B virus infected in human HepG2.2.15 cells assessed as inhibition of HBeAg secretion at 150 uM after 9 days by ELISA; assay type: functional; conditions: HepG2 2.2.15, 216 h; in short: as §1
[3] = Selectivity index, ratio of CC50 for human HepG2.2.15 cells to IC50 for Hepatitis B virus infected in human HepG2.2.15 cells assessed as inhibition of HBeAg secretion; assay type: functional
In short: (§2)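 Selectivity index computed as CC50/IC50, with CC50 from cell death of HepG2.2.15 cells after 9 days of treatment (OD 450 nm) and IC50 from 50% inhibition of HBeAg or HBsAg secretion in the same cells; medium with drug renewed every 3 d.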

[4] = system: Hepatitis B virus; assay: Antiviral activity against Hepatitis B virus infected in human HepG2.2.15 cells assessed as inhibition of HBeAg secretion at 37.5 uM after 9 days by ELISA; assay type: functional; conditions: HepG2 2.2.15, 216 h; in short: as §1
[5] = system: Hepatitis B virus; assay: Antiviral activity against Hepatitis B virus infected in human HepG2.2.15 cells assessed as inhibition of HBsAg secretion at 300 uM after 3 days by ELISA; assay type: functional; conditions: HepG2 2.2.15, 72 h; in short: as §1
[6] = system: Hepatitis B virus; assay: Antiviral activity against Hepatitis B virus infected in human HepG2.2.15 cells assessed as inhibition of HBeAg secretion at 75 uM after 6 days by ELISA; assay type: functional; conditions: HepG2 2.2.15, 144 h; in short: as §1
[7] = system: Hepatitis B virus; assay: Antiviral activity against Hepatitis B virus infected in human HepG2.2.15 cells assessed as cell survival at 37.5 uM after 9 days (reference value: 100%); assay type: functional; conditions: HepG2 2.2.15, 216 h
In short: (§3)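 HepG2.2.15 cells (MEM, 10% FBS, 380 µg/ml G418, 37 °C, 5% CO2) seeded at 1×10^5 cells/ml, cultured 24 h, then exposed to various drug concentrations; drug-containing medium renewed every 3 d. OD read at 450 nm after 9 days; percent cell death calculated; CC50 = concentration killing 50% of cells. Means of at least two experiments.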

[8] = system: Hepatitis B virus; assay: Antiviral activity against Hepatitis B virus infected in human HepG2.2.15 cells assessed as inhibition of HBeAg secretion at 300 uM after 6 days by ELISA; assay type: functional; conditions: HepG2 2.2.15, 144 h; in short: as §1
[9] = system: Hepatitis B virus; assay: Antiviral activity against Hepatitis B virus infected in human HepG2.2.15 cells assessed as inhibition of HBeAg secretion by ELISA; assay type: functional, organism-based; conditions: HepG2 2.2.15; in short: as §1
[10] = system: Hepatitis B virus; assay: Antiviral activity against Hepatitis B virus infected in human HepG2.2.15 cells assessed as inhibition of HBeAg secretion at 75 uM after 3 days by ELISA; assay type: functional; conditions: HepG2 2.2.15, 72 h; in short: as §1
[11] = system: Hepatitis B virus; assay: Antiviral activity against Hepatitis B virus infected in human HepG2.2.15 cells assessed as cell survival at 75 uM after 9 days (reference value: 100%); assay type: functional; conditions: HepG2 2.2.15, 216 h; in short: as §3
[12] = system: Hepatitis B virus; assay: Antiviral activity against Hepatitis B virus infected in human HepG2.2.15 cells assessed as inhibition of HBsAg secretion at 75 uM after 6 days by ELISA; assay type: functional; conditions: HepG2 2.2.15, 144 h; in short: as §1
[13] = system: Hepatitis B virus; assay: Antiviral activity against Hepatitis B virus infected in human HepG2.2.15 cells assessed as inhibition of HBeAg secretion at 300 uM after 3 days by ELISA; assay type: functional; conditions: HepG2 2.2.15, 72 h; in short: as §1
[14] = system: Hepatitis B virus; assay: Antiviral activity against Hepatitis B virus infected in human HepG2.2.15 cells assessed as inhibition of HBsAg secretion at 37.5 uM after 6 days by ELISA; assay type: functional; conditions: HepG2 2.2.15, 144 h; in short: as §1
[15] = system: Hepatitis B virus; assay: Antiviral activity against Hepatitis B virus infected in human HepG2.2.15 cells assessed as inhibition of HBsAg secretion at 75 uM after 3 days by ELISA; assay type: functional; conditions: HepG2 2.2.15, 72 h; in short: as §1
[16] = system: Hepatitis B virus; assay: Antiviral activity against Hepatitis B virus infected in human HepG2.2.15 cells assessed as inhibition of HBsAg secretion at 37.5 uM after 3 days by ELISA; assay type: functional; conditions: HepG2 2.2.15, 72 h; in short: as §1
[17] = system: Hepatitis B virus; assay: Antiviral activity against Hepatitis B virus infected in human HepG2.2.15 cells assessed as cell survival at 300 uM after 9 days (reference value: 100%); assay type: functional; conditions: HepG2 2.2.15, 216 h; in short: as §3
[18] = system: Hepatitis B virus; assay: Antiviral activity against Hepatitis B virus infected in human HepG2.2.15 cells assessed as inhibition of HBeAg secretion at 75 uM after 9 days by ELISA; assay type: functional; conditions: HepG2 2.2.15, 216 h; in short: as §1
[19] = Selectivity index, ratio of CC50 for human HepG2.2.15 cells to IC50 for Hepatitis B virus infected in human HepG2.2.15 cells assessed as inhibition of HBsAg secretion; assay type: functional; in short: as §2
[20] = system: Hepatitis B virus; assay: Antiviral activity against Hepatitis B virus infected in human HepG2.2.15 cells assessed as cell survival at 150 uM after 9 days (reference value: 100%); assay type: functional; conditions: HepG2 2.2.15, 216 h; in short: as §3
[21] = system: Hepatitis B virus; assay: Antiviral activity against Hepatitis B virus infected in human HepG2.2.15 cells assessed as inhibition of HBsAg secretion at 300 uM after 6 days by ELISA; assay type: functional; conditions: HepG2 2.2.15, 144 h; in short: as §1
[22] = system: Hepatitis B virus; assay: Antiviral activity against Hepatitis B virus infected in human HepG2.2.15 cells assessed as inhibition of HBeAg secretion at 37.5 uM after 6 days by ELISA; assay type: functional; conditions: HepG2 2.2.15, 144 h; in short: as §1
[23] = system: Hepatitis B virus; assay: Antiviral activity against Hepatitis B virus infected in human HepG2.2.15 cells assessed as inhibition of HBsAg secretion at 37.5 uM after 9 days by ELISA; assay type: functional; conditions: HepG2 2.2.15, 216 h; in short: as §1
[24] = system: Hepatitis B virus; assay: Antiviral activity against Hepatitis B virus infected in human HepG2.2.15 cells assessed as inhibition of HBsAg secretion at 300 uM after 9 days by ELISA; assay type: functional; conditions: HepG2 2.2.15, 216 h; in short: as §1
[25] = system: Hepatitis B virus; assay: Antiviral activity against Hepatitis B virus infected in human HepG2.2.15 cells assessed as inhibition of HBsAg secretion at 75 uM after 9 days by ELISA; assay type: functional; conditions: HepG2 2.2.15, 216 h; in short: as §1
[26] = system: Hepatitis B virus; assay: Antiviral activity against Hepatitis B virus infected in human HepG2.2.15 cells assessed as inhibition of HBeAg secretion at 150 uM after 3 days by ELISA; assay type: functional; conditions: HepG2 2.2.15, 72 h; in short: as §1
[27] = system: Hepatitis B virus; assay: Antiviral activity against Hepatitis B virus infected in human HepG2.2.15 cells assessed as inhibition of HBsAg secretion by ELISA; assay type: functional, organism-based; conditions: HepG2 2.2.15; in short: as §1
[28] = system: Hepatitis B virus; assay: Antiviral activity against Hepatitis B virus infected in human HepG2.2.15 cells assessed as inhibition of HBsAg secretion at 150 uM after 3 days by ELISA; assay type: functional; conditions: HepG2 2.2.15, 72 h; in short: as §1
[29] = system: Hepatitis B virus; assay: Antiviral activity against Hepatitis B virus infected in human HepG2.2.15 cells assessed as inhibition of HBeAg secretion at 150 uM after 6 days by ELISA; assay type: functional; conditions: HepG2 2.2.15, 144 h; in short: as §1
[30] = Cytotoxicity against human HepG2.2.15 cells assessed as cell death after 9 days by MTT assay; assay type: cell-based, HepG2 2.2.15; in short: as §3
[31] = system: Hepatitis B virus; assay: Antiviral activity against Hepatitis B virus infected in human HepG2.2.15 cells assessed as inhibition of HBsAg secretion at 150 uM after 9 days by ELISA; assay type: functional; conditions: HepG2 2.2.15, 216 h; in short: as §1
[32] = system: Hepatitis B virus; assay: Antiviral activity against Hepatitis B virus infected in human HepG2.2.15 cells assessed as inhibition of HBeAg secretion at 300 uM after 9 days by ELISA; assay type: functional; conditions: HepG2 2.2.15, 216 h; in short: as §1
[33] = system: Hepatitis B virus; assay: Antiviral activity against Hepatitis B virus infected in human HepG2.2.15 cells assessed as inhibition of HBeAg secretion at 37.5 uM after 3 days by ELISA; assay type: functional; conditions: HepG2 2.2.15, 72 h; in short: as §1

IC50 [9]: 190 µM
IC50 [27]: 173 µM
SMILES: COc1cc(/C=C/C(=O)O/N=C/c2ccco2)cc(OC)c1OC
inhibition at 150 µM [1]: 36.4%
inhibition at 150 µM [2]: 45.1%
Ratio CC50/IC50 [3]: 5.54
inhibition at 37.5 µM [4]: 25.4%
inhibition at 300 µM [5]: 36.7%
inhibition at 75 µM [6]: 25.8%
viability at 37.5 µM [7]: 133%
inhibition at 300 µM [8]: 42.6%
inhibition at 75 µM [10]: 13.2%
viability at 75 µM [11]: 127%
inhibition at 75 µM [12]: 28.9%
inhibition at 300 µM [13]: 29.2%
inhibition at 37.5 µM [14]: 15.2%
inhibition at 75 µM [15]: 16.2%
inhibition at 37.5 µM [16]: 8.45%
viability at 300 µM [17]: 76.1%
inhibition at 75 µM [18]: 35.6%
Ratio CC50/IC50 [19]: 6.06
viability at 150 µM [20]: 93.2%
inhibition at 300 µM [21]: 50.1%
inhibition at 37.5 µM [22]: 17.9%
inhibition at 37.5 µM [23]: 15.8%
inhibition at 300 µM [24]: 60.8%
inhibition at 75 µM [25]: 36%
inhibition at 150 µM [26]: 22.6%
inhibition at 150 µM [28]: 23.7%
inhibition at 150 µM [29]: 34.3%
CC50 at 216 h [30]: 1050 µM
inhibition at 150 µM [31]: 47.1%
inhibition at 300 µM [32]: 58%
inhibition at 37.5 µM [33]: 5.59%
